In ChEMBL document CHEMBL1124286, “(R)-(-)-10-methyl-11-hydroxyaporphine: a highly selective serotonergic agonist” (1988):

What was measured:
[1] = species: Rattus norvegicus; assay: Influence on 5-hydroxy tryptamine (5-HT) concentration in hippocampus region of brain; type: functional, organism-based
In short: (§1)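 Male Sprague-Dawley rats (150-250 g) given 4 mg/kg sc; killed 30 min later. Brain regions dissected, weighed, homogenized in 0.01 N HClO4, kept on ice 15 min, centrifuged 13000g 2 min. Supernatant analysed by HPLC with electrochemical detection: C-18 reverse-phase column, 0.1 M sodium phosphate mobile phase with EDTA, octanesulfonic acid, 10% MeOH, pH 3.8; glassy carbon electrode at +0.65. Compared with untreated controls by ANOVA and multiple regression.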

[2] = species: Rattus norvegicus; assay: Influence on 5-hydroxyindoleacetic acid (5-HIAA) concentration in frontal cortex region of brain; type: functional, organism-based; in short: as §1
[3] = Ratio of 5-HT concentration to 5-HIAA concentration in olfactory tubercle region of brain; type: functional; in short: as §1
[4] = species: Rattus norvegicus; assay: Influence on 5-hydroxyindoleacetic acid (5-HIAA) concentration in hypothalamus region of brain; type: functional, organism-based; in short: as §1
[5] = species: Rattus norvegicus; assay: Influence on 5-hydroxy tryptamine (5-HT) concentration in frontal cortex region of brain; type: functional, organism-based; in short: as §1
[6] = species: Rattus norvegicus; assay: Influence on 5-hydroxyindoleacetic acid (5-HIAA) concentration in hippocampus region of brain; type: functional, organism-based; in short: as §1
[7] = species: Rattus norvegicus; assay: Influence on 5-hydroxyindoleacetic acid (5-HIAA) concentration in parietal cortex region of brain; type: functional, organism-based; in short: as §1
[8] = Ratio of 5-HT concentration to 5-HIAA concentration in amygdala region of brain; type: functional; in short: as §1
[9] = Ratio of 5-HT concentration to 5-HIAA concentration in parietal cortex region of brain; type: functional; in short: as §1
[10] = species: Rattus norvegicus; assay: Influence on 5-hydroxy tryptamine (5-HT) concentration in septum region of brain; type: functional, organism-based; in short: as §1
[11] = Ratio of 5-HT concentration to 5-HIAA concentration in hippocampus region of brain; type: functional; in short: as §1
[12] = species: Rattus norvegicus; assay: Influence on 5-hydroxy tryptamine (5-HT) concentration in amygdala region of brain; type: functional, organism-based; in short: as §1
[13] = species: Rattus norvegicus; assay: Influence on 5-hydroxyindoleacetic acid (5-HIAA) concentration in caudate region of brain; type: functional, organism-based; in short: as §1
[14] = species: Rattus norvegicus; assay: Influence on 5-hydroxyindoleacetic acid (5-HIAA) concentration in septum region of brain; type: functional, organism-based; in short: as §1
[15] = Ratio of 5-HT concentration to 5-HIAA concentration in frontal cortex region of brain; type: functional; in short: as §1
[16] = species: Rattus norvegicus; assay: Influence on 5-hydroxyindoleacetic acid (5-HIAA) concentration in olfactory tubercle region of brain; type: functional, organism-based; in short: as §1
[17] = species: Rattus norvegicus; assay: Influence on 5-hydroxyindoleacetic acid (5-HIAA)concentration in amygdala region of brain; type: functional, organism-based; in short: as §1
[18] = species: Rattus norvegicus; assay: Influence on 5-hydroxy tryptamine (5-HT) concentration in hypothalamus region of brain; type: functional, organism-based; in short: as §1
[19] = Ratio of 5-HT concentration to 5-HIAA concentration in caudate region of brain; type: functional; in short: as §1
[20] = Ratio of 5-HT concentration to 5-HIAA concentration in hypothalamus region of brain; type: functional; in short: as §1
[21] = species: Rattus norvegicus; assay: Influence on 5-hydroxy tryptamine (5-HT) concentration in parietal cortex region of brain; type: functional, organism-based; in short: as §1
[22] = species: Rattus norvegicus; assay: Influence on 5-hydroxy tryptamine (5-HT) concentration in caudate region of brain; type: functional, organism-based; in short: as §1
[23] = species: Rattus norvegicus; assay: Influence on 5-hydroxy tryptamine (5-HT) concentration in olfactory tubercle region of brain; type: functional, organism-based; in short: as §1
[24] = Ratio of 5-HT concentration to 5-HIAA concentration in septum region of brain; type: functional; in short: as §1

CCCN(CCC)C1CCc2cccc(O)c2C1 (centres undefined) [8-OH-DPAT]
Concentration [1]: 4.2 nM/g | Concentration [2]: 0.8 nM/g | Ratio [3]: 5.9 | Concentration [4]: 1.9 nM/g | Concentration [5]: 4.2 nM/g | Concentration [6]: 1.7 nM/g | Concentration [7]: 0.8 nM/g | Ratio [8]: 5.8 | Ratio [9]: 4.1 | Concentration [10]: 4.5 nM/g | Ratio [11]: 2.5 | Concentration [12]: 4.9 nM/g | Concentration [13]: 2.6 nM/g | Concentration [14]: 1.5 nM/g | Ratio [15]: 5.8 | Concentration [16]: 1.4 nM/g | Concentration [17]: 1 nM/g | Concentration [18]: 7.1 nM/g | Ratio [19]: 1.5 | Ratio [20]: 3.9 | Concentration [21]: 3.1 nM/g | Concentration [22]: 3.6 nM/g | Concentration [23]: 8.3 nM/g | Ratio [24]: 3
